Results taken from ChEMBL document CHEMBL1134327, “Design, synthesis, and pharmacological evaluation of thapsigargin analogues for targeting apoptosis to prostatic cancer cells” (2001).
Values joined by “and” are separate entries in the source; they are usually repeats but may differ in a detail not shown here. Equal entries are not always repeated.

Columns and labels:
Oryctolagus cuniculus [1] = species on record: Oryctolagus cuniculus; experiment: Inhibition of rabbit skeletal muscle SERCA activity relative to TG
Oryctolagus cuniculus [2] = species on record: Oryctolagus cuniculus; experiment: Inhibition of rabbit skeletal muscle sarcoplasmic and endoplasmic reticulum [Ca(2+)]-dependent ATPases(SERCA) activity
Method in brief: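 Rabbit skeletal-muscle SR microsomes were prepared by differential centrifugation with a 0.6 M KCl wash. Buffer was pH 7.5 Tris with KCl, MgCl2, EGTA/CaCl2 and A23187. Doses were in nmol/mg SR protein. Activity is % of uninhibited control in triplicate, corrected for residual Ca²⁺-independent ATPase.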

[3] = Increase in cytosolic [Ca2+] concentration in TSU-Pr1 cells at given effective cytotoxic concentration.; type: functional, Homo sapiens
[4] = Loss of clonogenic survival of human prostate cancer TSU-Pr1 cells relative to TG was determined; type: functional
[5] = Loss of clonogenic survival of human prostate cancer TSU-Pr1 cells.; type: functional; settings: read-out: LC50 (the source's name)
Method in brief: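 TSU-Pr1 human prostatic cancer cells treated with each analogue. Clonogenic survival compared with untreated controls. Value reported as LC50 (µM), the concentration producing 50% loss of clonogenic survival.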

Row | Structure (SMILES) | Activity (Oryctolagus cuniculus [1]) | ID50 (nM (mg SR protein)-1) (Oryctolagus cuniculus [2]) | Activity [3] | Activity [4] | CC50 [5] [nM] | [Ca2+] [3] [nM]
1 | C/C=C(/C)C(=O)O[C@H]1C(C)=C2[C@H]([C@@H]1OC(=O)CCCCCCC)[C@@](C)(OC(C)=O)C[C@H](OC(=O)CCCCCCCN)[C@@]1(O)[C@H]2OC(=O)[C@@]1(C)O | 17 | 223 | 217 nM | 128 | 3850 | –
2 | C/C=C(/C)C(=O)O[C@H]1C(C)=C2[C@H]([C@@H]1OC(=O)CCCCCCC)[C@@](C)(OC(C)=O)C[C@H](OC(=O)CCCCCN)[C@@]1(O)[C@H]2OC(=O)[C@@]1(C)O | 99 | 1330 | 284 nM | >667 | > 20000 | –
3 | C/C=C(/C)C(=O)O[C@H]1C(C)=C2[C@H]([C@@H]1OC(=O)CCCCCCC)[C@@](C)(OC(C)=O)C[C@H](OC(=O)CCCCCCCCCCCNC(=O)[C@@H](N)CC(C)C)[C@@]1(O)[C@H]2OC(=O)[C@@]1(C)O | 3.4 | 45 | 414 nM | 1 | 30 | 173
4 | C/C=C(/C)C(=O)O[C@H]1C(C)=C2[C@H]([C@@H]1OC(=O)CCCCCCC)[C@@](C)(OC(C)=O)C[C@H](OC(=O)CCCCCCCCCCCNC(=O)[C@@H](N)CO)[C@@]1(O)[C@H]2OC(=O)[C@@]1(C)O | 0.8 | 10.3 | – | 30 | 890 | –
5 | C/C=C(/C)C(=O)O[C@H]1C(C)=C2[C@H]([C@@H]1OC(=O)CCCCCCC)[C@@](C)(OC(C)=O)C[C@H](OC(=O)CCCCCCCCCCCN)[C@@]1(O)[C@H]2OC(=O)[C@@]1(C)O | 2.6 | 35 | 369 nM and 235 nM | 39 | 1160 | –
6 | C/C=C(/C)C(=O)O[C@H]1C(C)=C2[C@H]([C@@H]1OC(=O)CCCCCCC)[C@@](C)(OC(C)=O)C[C@H](OC(=O)CCC)[C@@]1(O)[C@H]2OC(=O)[C@@]1(C)O [THAPSIGARGIN] | 1 | 13.4 | – | 1 | 30 | –
7 | C/C=C(/C)C(=O)O[C@H]1C(C)=C2[C@H]([C@@H]1OC(=O)CCCCCCC)[C@@](C)(OC(C)=O)C[C@H](OC(=O)CCCCCCCCCCCNC(=O)[C@@H](N)Cc1ccccc1)[C@@]1(O)[C@H]2OC(=O)[C@@]1(C)O | – | – | 446 nM and 406 nM | 7 | 210 | –
8 | C/C=C(/C)C(=O)O[C@H]1C(C)=C2[C@H]([C@@H]1OC(=O)CCCCCCC)[C@@](C)(OC(C)=O)C[C@H](OC(=O)CCCCCCCCCCN)[C@@]1(O)[C@H]2OC(=O)[C@@]1(C)O | 3 | 40 | 420 nM and 242 nM | 25 | 750 | –
9 | C/C=C(/C)C(=O)O[C@H]1C(C)=C2[C@H]([C@@H]1OC(=O)CCCCCCC)[C@@](C)(OC(C)=O)C[C@H](OC(=O)CCCCCCCCCCCNC(=O)[C@H](C)N)[C@@]1(O)[C@H]2OC(=O)[C@@]1(C)O | 1.2 | 16.5 | 410 nM and 338 nM | 9.3 | 280 | –
10 | C/C=C(/C)C(=O)O[C@H]1C(C)=C2[C@H]([C@@H]1OC(=O)CCCCCCC)[C@@](C)(OC(C)=O)C[C@H](OC(=O)CCc1ccc(NC(=O)[C@@H](N)CC(C)C)cc1)[C@@]1(O)[C@H]2OC(=O)[C@@]1(C)O | 35 | 466 | – | 29 | 880 | –
11 | C/C=C(/C)C(=O)O[C@H]1C(C)=C2[C@H]([C@@H]1OC(=O)CCCCCCC)[C@@](C)(OC(C)=O)C[C@H](OC(=O)CCCCCCN)[C@@]1(O)[C@H]2OC(=O)[C@@]1(C)O | 90 | 1210 | 209 nM | 364 | 10900 | –
12 | C/C=C(/C)C(=O)O[C@H]1C(C)=C2[C@H]([C@@H]1OC(=O)CCCCCCC)[C@@](C)(OC(C)=O)C[C@H](OC(=O)CCCCCNC(=O)[C@@H](N)CC(C)C)[C@@]1(O)[C@H]2OC(=O)[C@@]1(C)O | 287 | 3840 | 84 nM and 40 nM | >667 | > 20000 | –
